Columns and labels:
[1] = Clearance adjusted for unbound fraction in Sprague-Dawley rat at 1 mg/kg, iv administered as 30 mins infusion by LC/MS/MS analysis; assay type: ADME, organism-based; conditions: in vivo, 0.5 h
[2] = Plasma concentration in Sprague-Dawley rat heart failure-induced pulmonary edema model at 0.07 ug/kg, iv bolus loading dose followed by 0.8 ug/kg/min, iv continuous infusion dose for 60 mins; assay type: ADME, organism-based; conditions: 7e-05 mg/kg
[3] = molecular target: Transient receptor potential cation channel subfamily M member 2 (Homo sapiens, UniProt O94759); test: Antagonist activity at TRPM2 (unknown origin)
[4] = molecular target: Cytochrome P450 3A4 (Homo sapiens, UniProt P08684); test: Time dependent inhibition of CYP3A4 (unknown origin) up to 100 uM preincubated up to 15 mins followed by 7-benzyloxy-trifluoromethylcoumarin substrate and NADPH addition by fluorescence assay; assay type: ADME
[5] = test system: Rattus norvegicus; test: Reversal of heart failure-induced pulmonary edema in Sprague-Dawley rat assessed as inhibition of GSK1016790A-induced increase in lung wet weight to body weight ratio at 0.02 to 0.21 ug/kg, iv bolus loading dose followed by 0.3 to 2.3 ug/kg/min, iv continuous infusion dose for 60 mins prior to agonist administration; assay type: functional, organism-based
How it was run: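 Rats given vehicle or antagonist by i.v. infusion, then agonist GSK1016790A i.v. at 10 µg/kg/min for 10 min (100 µg/kg total). Edema scored as wet lung weight/body weight ratio against naïve animals; inhibition computed from the agonist response; mean ± SEM.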

[6] = Oral bioavailability in Sprague-Dawley rat at 2 mg/kg by LC/MS/MS analysis; assay type: ADME, organism-based; conditions: in vivo
[7] = molecular target: Transient receptor potential cation channel subfamily V member 4 (Homo sapiens, UniProt Q9HBA0); test: Antagonist activity at human TRPV4 expressed in BHK/AC9 cells assessed as inhibition of GSK634775-induced […] pre-incubated for 10 mins followed by agonist addition by Fluo-4-AM dye-based FLIPR assay; assay type: cell-based
[8] = MRT in Sprague-Dawley rat at 1 mg/kg, iv or 2 mg/kg, po by LC/MS/MS analysis; assay type: ADME, organism-based; conditions: in vivo
[9] = molecular target: Transient receptor potential cation channel subfamily M member 8 (Homo sapiens, UniProt Q7Z2W7); test: Antagonist activity at TRPM8 (unknown origin)
[10] = Dose normalized AUC (0 to t) in rat at 2.4 mg/kg, po; assay type: ADME, organism-based; conditions: in vivo

Transient receptor potential cation channel subfamily M member 8, sequence (Q7Z2W7 whole entry): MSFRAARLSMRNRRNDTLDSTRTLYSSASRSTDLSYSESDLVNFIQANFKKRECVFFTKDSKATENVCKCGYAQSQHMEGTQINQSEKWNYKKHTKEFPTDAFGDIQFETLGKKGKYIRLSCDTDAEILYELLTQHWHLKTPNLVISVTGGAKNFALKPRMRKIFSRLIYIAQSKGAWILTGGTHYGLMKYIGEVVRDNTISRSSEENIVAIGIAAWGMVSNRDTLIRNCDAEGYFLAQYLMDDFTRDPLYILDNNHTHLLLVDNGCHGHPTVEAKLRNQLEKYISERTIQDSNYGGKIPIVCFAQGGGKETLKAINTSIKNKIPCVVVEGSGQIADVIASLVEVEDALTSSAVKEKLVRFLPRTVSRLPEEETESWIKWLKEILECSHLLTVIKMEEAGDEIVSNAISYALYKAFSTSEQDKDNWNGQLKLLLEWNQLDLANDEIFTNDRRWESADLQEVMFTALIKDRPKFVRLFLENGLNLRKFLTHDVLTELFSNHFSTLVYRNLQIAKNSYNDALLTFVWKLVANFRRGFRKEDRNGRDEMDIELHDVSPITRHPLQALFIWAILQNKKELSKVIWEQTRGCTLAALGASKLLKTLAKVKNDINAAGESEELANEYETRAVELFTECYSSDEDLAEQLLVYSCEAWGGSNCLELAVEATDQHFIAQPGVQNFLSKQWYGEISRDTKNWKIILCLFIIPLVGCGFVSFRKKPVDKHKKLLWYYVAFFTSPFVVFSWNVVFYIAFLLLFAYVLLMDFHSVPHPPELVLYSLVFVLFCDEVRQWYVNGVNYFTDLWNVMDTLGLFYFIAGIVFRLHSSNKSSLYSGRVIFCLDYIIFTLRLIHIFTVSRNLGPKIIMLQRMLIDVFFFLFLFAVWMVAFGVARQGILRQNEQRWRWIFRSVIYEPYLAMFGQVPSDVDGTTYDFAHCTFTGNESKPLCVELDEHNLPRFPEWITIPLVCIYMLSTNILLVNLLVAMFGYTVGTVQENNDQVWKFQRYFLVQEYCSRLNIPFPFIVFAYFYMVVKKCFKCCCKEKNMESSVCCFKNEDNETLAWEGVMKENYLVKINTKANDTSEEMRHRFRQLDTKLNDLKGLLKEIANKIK
Transient receptor potential cation channel subfamily M member 2, sequence (O94759 whole entry): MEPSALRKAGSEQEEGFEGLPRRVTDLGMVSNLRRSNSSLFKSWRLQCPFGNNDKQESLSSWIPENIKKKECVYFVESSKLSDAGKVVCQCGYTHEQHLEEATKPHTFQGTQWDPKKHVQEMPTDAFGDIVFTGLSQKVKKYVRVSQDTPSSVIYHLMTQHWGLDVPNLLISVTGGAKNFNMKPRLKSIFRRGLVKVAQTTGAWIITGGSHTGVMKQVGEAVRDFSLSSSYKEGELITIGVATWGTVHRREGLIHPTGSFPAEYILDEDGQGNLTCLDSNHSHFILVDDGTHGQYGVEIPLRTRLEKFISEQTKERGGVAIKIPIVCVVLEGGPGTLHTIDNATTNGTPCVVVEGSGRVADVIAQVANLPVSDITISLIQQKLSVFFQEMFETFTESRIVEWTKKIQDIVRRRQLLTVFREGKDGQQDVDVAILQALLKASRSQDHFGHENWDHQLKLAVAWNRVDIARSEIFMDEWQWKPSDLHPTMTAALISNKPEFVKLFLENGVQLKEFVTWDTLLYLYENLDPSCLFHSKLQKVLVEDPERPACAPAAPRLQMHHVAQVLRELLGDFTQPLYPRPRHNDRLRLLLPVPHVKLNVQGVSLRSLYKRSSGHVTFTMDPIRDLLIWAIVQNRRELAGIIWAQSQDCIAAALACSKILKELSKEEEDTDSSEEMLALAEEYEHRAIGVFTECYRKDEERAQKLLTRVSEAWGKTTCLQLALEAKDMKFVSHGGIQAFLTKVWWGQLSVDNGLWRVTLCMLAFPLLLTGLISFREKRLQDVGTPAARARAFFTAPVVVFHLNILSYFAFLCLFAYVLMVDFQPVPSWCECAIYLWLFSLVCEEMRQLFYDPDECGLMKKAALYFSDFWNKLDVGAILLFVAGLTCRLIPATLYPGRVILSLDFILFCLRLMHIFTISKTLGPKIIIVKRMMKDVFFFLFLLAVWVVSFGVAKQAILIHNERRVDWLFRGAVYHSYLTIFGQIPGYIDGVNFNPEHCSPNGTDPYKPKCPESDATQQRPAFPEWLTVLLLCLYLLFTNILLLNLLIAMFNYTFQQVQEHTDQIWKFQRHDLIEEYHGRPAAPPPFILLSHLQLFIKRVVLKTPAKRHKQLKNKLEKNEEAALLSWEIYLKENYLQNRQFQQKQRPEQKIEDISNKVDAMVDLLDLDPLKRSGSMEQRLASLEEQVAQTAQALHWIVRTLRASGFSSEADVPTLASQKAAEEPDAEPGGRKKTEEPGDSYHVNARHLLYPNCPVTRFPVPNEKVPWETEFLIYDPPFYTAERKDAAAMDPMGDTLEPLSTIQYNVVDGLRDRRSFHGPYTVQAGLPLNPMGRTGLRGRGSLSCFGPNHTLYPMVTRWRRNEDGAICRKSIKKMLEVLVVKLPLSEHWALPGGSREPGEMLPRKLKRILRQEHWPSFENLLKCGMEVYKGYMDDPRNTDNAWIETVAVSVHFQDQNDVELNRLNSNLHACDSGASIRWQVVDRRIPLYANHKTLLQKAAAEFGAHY
Transient receptor potential cation channel subfamily V member 4, sequence (Q9HBA0 whole entry): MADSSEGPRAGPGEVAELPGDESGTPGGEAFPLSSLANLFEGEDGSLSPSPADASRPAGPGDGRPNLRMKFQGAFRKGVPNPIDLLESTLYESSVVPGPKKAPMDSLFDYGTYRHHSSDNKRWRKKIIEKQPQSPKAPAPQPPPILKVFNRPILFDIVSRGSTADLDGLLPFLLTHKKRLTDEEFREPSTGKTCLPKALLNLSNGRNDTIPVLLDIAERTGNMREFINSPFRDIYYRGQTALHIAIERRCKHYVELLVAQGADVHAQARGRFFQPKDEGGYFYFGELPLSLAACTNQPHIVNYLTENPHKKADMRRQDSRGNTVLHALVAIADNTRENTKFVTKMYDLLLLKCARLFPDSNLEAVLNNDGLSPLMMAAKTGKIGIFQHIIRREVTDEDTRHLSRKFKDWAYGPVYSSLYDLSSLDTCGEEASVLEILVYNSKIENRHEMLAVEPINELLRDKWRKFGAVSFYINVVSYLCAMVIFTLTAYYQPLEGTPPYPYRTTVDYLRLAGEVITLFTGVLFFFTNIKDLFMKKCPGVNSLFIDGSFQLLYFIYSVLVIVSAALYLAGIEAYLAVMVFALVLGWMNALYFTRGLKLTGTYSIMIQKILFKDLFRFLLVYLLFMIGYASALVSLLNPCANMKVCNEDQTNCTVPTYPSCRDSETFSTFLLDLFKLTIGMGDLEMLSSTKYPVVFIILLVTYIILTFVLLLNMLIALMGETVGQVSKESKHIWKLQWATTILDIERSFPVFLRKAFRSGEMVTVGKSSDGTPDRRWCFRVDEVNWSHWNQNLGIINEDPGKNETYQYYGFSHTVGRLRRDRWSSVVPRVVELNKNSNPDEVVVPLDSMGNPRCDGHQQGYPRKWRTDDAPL
Cytochrome P450 3A4, sequence (P08684 whole entry, the tested form may be a part): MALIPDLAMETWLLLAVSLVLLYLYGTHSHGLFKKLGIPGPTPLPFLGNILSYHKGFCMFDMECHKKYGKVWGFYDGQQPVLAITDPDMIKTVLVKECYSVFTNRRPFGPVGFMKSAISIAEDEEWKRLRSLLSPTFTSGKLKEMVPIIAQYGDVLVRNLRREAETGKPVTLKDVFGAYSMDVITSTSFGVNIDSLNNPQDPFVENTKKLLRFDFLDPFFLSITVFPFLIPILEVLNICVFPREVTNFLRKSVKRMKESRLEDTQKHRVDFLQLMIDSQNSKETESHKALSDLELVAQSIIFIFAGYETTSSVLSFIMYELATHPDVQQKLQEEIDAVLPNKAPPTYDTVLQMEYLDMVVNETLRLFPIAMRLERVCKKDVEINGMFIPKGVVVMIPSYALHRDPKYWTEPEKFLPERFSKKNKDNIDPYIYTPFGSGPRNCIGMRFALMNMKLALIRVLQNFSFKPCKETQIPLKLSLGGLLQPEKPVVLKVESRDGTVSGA

Work on `N#Cc1ccc(S(=O)(=O)N2C[C@H](S(=O)(=O)c3ccc(Cl)cc3)[C@](O)(CO)C2)c(Cl)c1` yielded a CL free [1] of 12 mL/min/kg, a concentration at 1 h [2] of 52 nM and an IC50 [3] of over 30000 nM. For the same compound, the TDI [4] was “Not Active”, the fIC50 [5] was 0.3 nM and the IC50 ([5]; Rattus norvegicus, Sprague-Dawley) was 33 nM. For the same compound, the bioavailability [6] was 100%, the IC50 [7] was 3.2 nM and the MRT [8] was 1.6 h. It also gave an IC50 [9] of over 30000 nM and an AUCt/dose [10] of 0.5 kg·h/L.

Reference: ChEMBL document CHEMBL4382258, “Design and Optimization of Sulfone Pyrrolidine Sulfonamide Antagonists of Transient Receptor Potential Vanilloid-4 with in Vivo Activity in a Pulmonary Edema Model” (J Med Chem, 2018)
